The values below come from ChEMBL document CHEMBL1159038, “Synthetic studies on selective adenosine A2A receptor antagonists: synthesis and structure-activity relationships of novel benzofuran derivatives” (Bioorg Med Chem Lett, 2010).

For data set [1], the target named is Adenosine receptor A2a (Homo sapiens) (UniProt P29274). Put plainly: Inhibition of [3H]CGS21680 binding to human adenosine A2A receptor at 1 umol/L by scintillation counting. The method in brief: (§1)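 Membranes from cells transfected with human A2A receptor, diluted 20-fold in 50 mmol/L Tris pH 7.4 with 120 mmol/L NaCl, 5 mmol/L KCl, 10 mmol/L MgCl2, 2 mmol/L CaCl2 and 2 U/mL adenosine deaminase. Incubated with [3H]CGS21680 (final 75 nmol/L) and test drug, 25 °C for 90 min. Filtered through 0.5% polyethyleneimine-treated filters, then scintillation counted. Nonspecific binding with 50 µmol/L NECA. Triplicate average.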
Chain of Adenosine receptor A2a (Homo sapiens) (P29274 whole entry): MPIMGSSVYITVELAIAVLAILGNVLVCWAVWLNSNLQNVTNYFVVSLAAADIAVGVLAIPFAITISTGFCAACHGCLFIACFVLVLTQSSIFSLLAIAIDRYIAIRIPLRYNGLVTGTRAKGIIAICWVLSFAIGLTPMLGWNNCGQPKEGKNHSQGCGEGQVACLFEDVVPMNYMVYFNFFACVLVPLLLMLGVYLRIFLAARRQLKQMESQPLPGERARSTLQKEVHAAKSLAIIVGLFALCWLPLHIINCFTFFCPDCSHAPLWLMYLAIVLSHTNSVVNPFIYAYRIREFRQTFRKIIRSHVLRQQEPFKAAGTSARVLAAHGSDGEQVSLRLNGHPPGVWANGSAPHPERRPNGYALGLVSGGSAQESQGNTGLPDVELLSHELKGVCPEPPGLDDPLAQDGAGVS

Data set [2] shares this target. As to the kind of experiment: Inhibition of [3H]CGS21680 binding to human adenosine A2A receptor at 0.01 umol/L by scintillation counting. The method in brief:
as §1

The target is the same in data set [3]. Put plainly: Inhibition of [3H]CGS21680 binding to human adenosine A2A receptor at 0.1 umol/L by scintillation counting. The method in brief:
as §1

A further data set relates to Mus musculus. Put plainly: Antiparkinsonian effect in mouse assessed as inhibition of CGS-21680-induced catalepsy at 10 mg/kg, po. The class given is functional. The method in brief: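 Compounds were given orally at 10 mg/kg to mice. Catalepsy was induced with CGS, and inhibition of catalepsy is expressed as %.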
Data set [4] is described as follows: Intrinsic clearance in rat liver microsomes. The class given is ADME, Microsome. In a few lines:
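Rat liver microsomal incubations gave the apparent intrinsic clearance (CL_int). This was corrected for the free fraction of compound in the incubation to give CL_int/f_m.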

In data set [5] the target is T1, Adenosine receptor A1 (Homo sapiens) (UniProt P30542).
T1 sequence (whole entry): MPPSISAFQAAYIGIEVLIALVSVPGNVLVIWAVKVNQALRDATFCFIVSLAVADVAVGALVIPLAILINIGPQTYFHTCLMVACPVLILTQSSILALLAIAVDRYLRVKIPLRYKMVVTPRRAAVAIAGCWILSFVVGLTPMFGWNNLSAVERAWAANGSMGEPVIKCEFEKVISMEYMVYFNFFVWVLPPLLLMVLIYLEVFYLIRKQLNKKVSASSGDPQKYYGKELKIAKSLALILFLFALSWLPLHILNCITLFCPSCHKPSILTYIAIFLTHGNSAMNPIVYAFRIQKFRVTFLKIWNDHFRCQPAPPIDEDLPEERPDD
As to the kind of experiment: Antagonist activity at human adenosine A1 receptor at 10 umol/L. The class given is functional.

Data set [6] concerns the target T2, Adenosine receptor A2b (Homo sapiens) (UniProt P29275).
T2 sequence (whole entry): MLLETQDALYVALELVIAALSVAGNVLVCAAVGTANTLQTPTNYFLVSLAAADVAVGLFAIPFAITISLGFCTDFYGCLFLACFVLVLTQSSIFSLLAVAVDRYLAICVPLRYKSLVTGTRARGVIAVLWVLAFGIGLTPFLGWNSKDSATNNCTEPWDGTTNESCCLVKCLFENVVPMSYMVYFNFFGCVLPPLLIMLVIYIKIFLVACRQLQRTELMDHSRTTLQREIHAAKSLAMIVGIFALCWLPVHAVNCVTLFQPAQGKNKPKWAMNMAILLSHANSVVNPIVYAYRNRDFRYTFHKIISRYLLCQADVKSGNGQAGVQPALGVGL
As to the kind of experiment: Antagonist activity at human adenosine A2B receptor at 10 umol/L. It is filed as functional.

Data set [7] deals with T1, Adenosine receptor A1 (Homo sapiens). Put plainly: Antagonist activity at human adenosine A1 receptor at 1 umol/L. It is filed as functional.
The target in data set [8] is T2, Adenosine receptor A2b (Homo sapiens). As to the kind of experiment: Antagonist activity at human adenosine A2B receptor at 1 umol/L. It is filed as functional.

Turning to `COC(=O)c1ccc(OC)c2oc(C(=O)Nc3ccc(Cn4ccnc4)cc3)cc12`, the values for the inhibition in [1], in [2] and in data set [3] were 98%, 40% and 80%, respectively. The inhibition in vivo at 10 mg/kg in the data set with Mus musculus was determined as 0%.

`COc1ccc(-c2ccccc2)c2cc(NC(=O)Oc3ccccc3)oc12`: the values for the inhibition in [2] and in [3] were 23% and 65%, respectively. In addition, the inhibition in vivo at 10 mg/kg in the data set on Mus musculus was 34%.

On to `COc1ccc(-c2ccccc2)c2cc(C(=O)Nc3ccncc3)sc12`, for which the inhibition is 11% in data set [2] and 31% in [3].

Take `COC(=O)c1ccc(OC)c2oc(C(=O)Nc3ccc(Cl)cc3)cc12`: the results for the inhibition in data set [1], in data set [2] and in data set [3] were 77%, 1% and 43%, respectively.

With `COC(=O)Nc1cc2c(-c3ccccc3)ccc(OC)c2o1`, the inhibition amounted to 28% in data set [2] and 85% in data set [3]. Besides, the inhibition in vivo at 10 mg/kg in the data set on Mus musculus is 86%.

With `COc1ccc(-c2ccccc2)c2cc(NC(=O)Oc3ccc(F)cc3)oc12`, the inhibition in data set [2] is 11%; in data set [3], 32%.

As to `CCOC(=O)c1ccc(-c2ccc(OC)c3oc(C(=O)Nc4ccccc4)cc23)cc1`, the inhibition in data set [1] is -8%; in data set [3] it was -2%.

For the molecule `COc1ccc(-c2ccccc2)c2cc(C(=O)Nc3c(Cl)cncc3Cl)oc12`, the inhibition in [2] turned out to be 83%; in data set [3] it was 101%. Besides, the inhibition in vivo at 10 mg/kg in the data set with Mus musculus was determined as 74%.

`COc1ccc(-c2ccc(Cl)cc2)c2cc(C(=O)Nc3ccncc3)oc12`: the inhibition stood at 18% in [2] and 28% in data set [3].

Consider `COC(=O)c1ccc(OC)c2oc(C(=O)Nc3ccc(OC)cc3)cc12`, for which the inhibition in [1] was 91%; in data set [3], 53%.

On to `COc1ccc(-c2ccccc2)c2cc(C(=O)Nc3ccc(Cn4ccnc4)cc3)oc12`, for which the inhibition in data set [1] worked out at 95%; in [2] it was 24%; in [3], 64%; in data set [5], 10%; in data set [6] it was 1%; in [7] it was 9%. In addition, the inhibition in data set [8] worked out at 1%. Also, the intrinsic clearance (CLint scaled) in data set [4] was 2600 mL/min/kg. Further, in the data set with Mus musculus, the inhibition in vivo at 10 mg/kg turned out to be 12%.

Regarding `COc1ccc(NC(=O)c2cc3c(-c4csc(-c5ccccc5)n4)ccc(OC)c3o2)cc1`, the inhibition in data set [2] came out at 6%; in data set [3], 11%.

Take `COc1ccc(-c2ccccc2)c2cc(C(=O)Nc3ccc(F)cc3)oc12`: the inhibition worked out at 67% in data set [1], 13% in [2] and 49% in data set [3].

With `COc1ccc(-c2ccc(OC)c3oc(C(=O)Nc4ccc(Cn5ccnc5)cc4)cc23)cc1`, the inhibition in data set [1] was 90%; in data set [2] it was 24%; in [3] it was 63%; in data set [6], 4%; in [7], -4%. Moreover, in the data set with Mus musculus, the inhibition in vivo at 10 mg/kg was found to be 54%.

For the molecule `COc1ccc(-c2csc(C)n2)c2cc(C(=O)Nc3ccc(F)cc3)oc12`, the results for the inhibition in data set [1], in data set [2] and in data set [3] were 60%, 1% and 15%, respectively.

On to `COc1ccc(-c2ccccc2)c2cc(C(=O)Nc3ccc(Cn4ccnc4)cc3)sc12`, for which the results for the inhibition in data set [2] and in data set [3] were 25% and 20%, respectively.

With `COc1ccc(-c2ccccc2)c2cc(C(=O)Nc3ccncc3)oc12`, the inhibition in [1] turned out to be 100%; in data set [5], 77%; in [6] it was 58%; in [7], 20%; in data set [8], 21%. The molecule also showed a CLint scaled in data set [4] of 580 mL/min/kg. Also, in the data set with Mus musculus, the inhibition in vivo at 10 mg/kg was 40%.

For the molecule `COC(=O)c1ccc(OC)c2oc(C(=O)Nc3cccc(F)c3)cc12`, the inhibition in [1] turned out to be 86%; in data set [2] it was 14%; in data set [3], 58%. For the same molecule, the inhibition in vivo at 10 mg/kg with Mus musculus came to 48%.

Regarding `COc1ccc(-c2ccccc2)c2cc(NC(C)=O)oc12`, the inhibition in [2] turned out to be 62%; in data set [3] it was 91%. In the data set on Mus musculus, the inhibition in vivo at 10 mg/kg was 28%.

As for `COc1ccc(-c2ccc(Cl)cc2)c2cc(C(=O)Nc3ccc(Cn4ccnc4)cc3)oc12`, the inhibition in data set [2] stood at 8%; in [3], 33%.

For the molecule `COc1ccc(-c2ccccc2)c2cc(C(=O)NN3CCOCC3)oc12`, the inhibition turned out to be 103% in data set [1]; 39% in [2]; 81% in data set [3]; 82% in data set [5]; 98% in [6]; 37% in data set [7]. The inhibition in data set [8] turned out to be 81%. The molecule also gave a CLint scaled in data set [4] of 20.3 mL/min/kg. For the same molecule, the inhibition in vivo at 10 mg/kg with Mus musculus was found to be 78%.

Take `CNC(=O)c1cc2c(-c3ccccc3)ccc(OC)c2o1`: the values for the inhibition in data set [2] and in data set [3] were 57% and 88%, respectively. Also, the inhibition in vivo at 10 mg/kg in the data set on Mus musculus amounted to 18%.

Regarding `COc1ccc(-c2csc(-c3ccc(C)nc3)n2)c2cc(C(=O)Nc3ccc(Cn4ccnc4)cc3)oc12`, the inhibition in data set [1] came out at 20%; in data set [2], 12%; in data set [3], 23%.

As to `COC(=O)c1ccc(OC)c2oc(C(=O)Nc3ccccc3)cc12`, the inhibition in data set [1] was 86%; in [2] it was 6%; in [3] it was 49%. The CLint scaled in data set [4] is 758 mL/min/kg.

As to `COc1ccc(-c2csc(-c3ccc(C)nc3)n2)c2cc(C(=O)Nc3ccc(F)cc3)oc12`, the inhibition in data set [1] came to 4%; in data set [2], 17%; in data set [3], 6%.

As to `COc1ccc(-c2ccccc2)c2cc(NC(=O)Nc3ccc(F)cc3)oc12`, the inhibition in [2] worked out at 22%; in data set [3], 37%.
